Results on 1 molecule are retold here after ChEMBL document CHEMBL5370653, “Stereoselective Synthesis, Pro-resolution, and Anti-inflammatory Actions of RvD5n-3 DPA” (J Nat Prod, 2023).

In series [1] the test system is Macrophage. Nature of the series: Antiinflammatory activity in human macrophages assessed as increase in MerTK level at 10 nM incubated for 7 days by flow cytometry analysis. Particulars: time 7.0 day. In kind it is functional, cell-based. In outline:
(§1)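 PBMCs from healthy donors (dextran RBC sedimentation, Histopaque-1077) seeded in low-adhesion plates, 800,000 cells/well. Differentiated to macrophages over 7 days in RPMI-1640 with 10% human serum and 20 ng/mL GM-CSF, with 10 nM test agent or 0.05% ethanol vehicle. Lifted with 5 mM EDTA, Fc-blocked with gamma globulins, surface-stained, then fixed/permeabilized for Arg1. Median fluorescence intensities analyzed by PLS-DA and VIP scores.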

The test system of series [2] is Macrophage. The experiment in a line: Induction of phagocytosis in human macrophages assessed as clearance of pHrodo green conjugated Staphylococcus aureus at 0.001 to 10 nM measured after 2 hrs by hoechst 33342 staining based high content imaging analysis. It counts as functional, cell-based. Particulars: dose 0.001-10 nM. In outline: (§2)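 Macrophages from donor PBMCs (7 days, RPMI-1640, 10% human serum, 20 ng/mL GM-CSF), 50,000 cells/well, adhered overnight, Hoechst-stained. Pretreated 15 min at 37 °C in RPMI-1640 with 0.001–10 nM or 0.05% ethanol vehicle. Opsonized pHrodo particles added (S. aureus or E. coli 5 μg/well, zymosan 2.5 μg/well). Phagocytosis imaged over 2 h. Mean ± SEM, N = 6 donors.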

The test system of series [3] is Macrophage. The experiment in a line: Induction of phagocytosis in human macrophages assessed as clearance of pHrodo red-conjugated Escherichia coli at 0.001 to 10 nM measured after 2 hrs by hoechst 33342 staining based high content imaging analysis. In kind it is functional, cell-based. As to conditions: dose 0.001-10 nM. The method, boiled down: as §2
The test system of series [4] is Neutrophil. The experiment in a line: Induction of phagocytosis in human neutrophils assessed as clearance of pHrodo red-conjugated zymosan A particles at 0.001 to 10 nM measured after 2 hrs by hoechst 33342 staining based high content imaging analysis. It counts as functional, cell-based. As to conditions: dose 0.001-10 nM. The method, boiled down: (§3)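 Blood neutrophils from healthy donors, Hoechst 33342-stained, in X-VIVO15 with 2 mM L-glutamine and 1% pen/strep, 250,000 cells/well, adhered 30 min at 37 °C. Pretreated 15 min at 37 °C with 0.001–10 nM or 0.05% ethanol vehicle. Then given IgG-opsonized pHrodo particles (S. aureus 5 μg/well, E. coli 5 μg/well, zymosan 2.5 μg/well). Signal rise imaged over 2 h. Mean ± SEM, N = 6 donors.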

In series [5] the test system is Neutrophil. Nature of the series: Induction of phagocytosis in human Neutrophil assessed as clearance of pHrodo red-conjugated Escherichia coli at 0.001 to 10 nM measured after 2 hrs by hoechst 33342 high content imaging analysis. In kind it is functional, cell-based. Particulars: dose 0.001-10 nM. In outline: as §3
Series [6] has as its system Neutrophil. The experiment in a line: Induction of phagocytosis in human neutrophils assessed as clearance of pHrodo green conjugated Staphylococcus aureus at 0.001 to 10 nM measured after 2 hrs by hoechst 33342 staining based high content imaging analysis. It counts as functional, cell-based. As to conditions: dose 0.001-10 nM. The method, boiled down: as §3
Series [7] deals with Macrophage. Nature of the series: Antiinflammatory activity in human macrophages assessed as increase in CD163 at 10 nM incubated for 7 days by flow cytometry analysis. It counts as functional, cell-based. As to conditions: time 7.0 day. In outline: as §1
(In general: A flow cytometer gives signals particle by particle.)

The subject of series [8] is Macrophage. Nature of the series: Antiinflammatory activity in human macrophages assessed as decrease in CD80 level at 10 nM incubated for 7 days by flow cytometry analysis. In kind it is functional, cell-based. As to conditions: time 7.0 day. The method, boiled down:
as §1

Series [9] deals with Macrophage. The experiment in a line: Antiinflammatory activity in human macrophages assessed as increase in arginase-1 level at 10 nM incubated for 7 days by flow cytometry analysis. Particulars: time 7.0 day. It counts as functional, cell-based. The method, boiled down:
as §1

Series [10] relates to Macrophage. The experiment in a line: Induction of phagocytosis in human macrophages assessed as clearance of pHrodo red-conjugated zymosan A particles at 0.001 to 10 nM measured after 2 hrs by hoechst 33342 staining based high content imaging analysis. In kind it is functional, cell-based. Particulars: dose 0.001-10 nM. In outline:
as §2

Series [11] concerns Macrophage. Nature of the series: Antiinflammatory activity in human macrophages assessed as decrease in CD142 level at 10 nM incubated for 7 days by flow cytometry analysis. In kind it is functional, cell-based. Particulars: time 7.0 day. The method, boiled down:
as §1

A short description of series [12]: Retention time of the compound in human serum by RP-LC-MS/MS. It counts as ADME, cell-free. In outline:
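Pooled human serum (0.5 mL) mixed with 2 volumes cold MeOH containing d5-Maresin 1, held at −20 °C ≥45 min, then centrifuged. Automated C18 SPE at pH 3.5. Analyzed on a C18 Poroshell column at 0.5 mL/min with a MeOH/H2O/acetic acid gradient. MRM transition 361 > 199.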

The source made the active and inactive calls. The calls are words filed in the database; no cut-off is given here.

As to `CC/C=C\C[C@H](O)/C=C/C=C\C/C=C\C=C\[C@@H](O)CCCCCC(=O)O`, the result in series [1], in [2], in series [3], in series [4], in [5] and in series [6] was Active. For the same molecule, the result in [7], in series [8], in series [9], in series [10] and in series [11] was Active. In series [12], this molecule displayed a Retention_time of 13.5 min.
